The source made the active and inactive calls. The calls are words filed in the database; no cut-off is given here.
Experiments:
Protein smoothened [1] = biological target: T1, Protein smoothened (Homo sapiens, UniProt Q99835); assay: Displacement of BODIPY-cyclopamine from human Smo expressed in HEK293 cells in presence of 2% fetal calf serum; type: cell-based
In short: (§1)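 Competition binding: displacement of fluorescently labeled bodipy-cyclopamine from recombinant human Smo expressed in HEK-293 cells. Run in 2% fetal calf serum and, separately, in 20% normal human serum. IC50 values are means of at least five experiments.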

Rattus norvegicus = organism: Rattus norvegicus; assay: Clearance in rat; type: ADME, organism-based; settings: in vivo
[2] = Half life in rat; type: ADME, organism-based; settings: in vivo
Protein smoothened [3] = biological target: T1, Protein smoothened; assay: Displacement of BODIPY-cyclopamine from human Smo expressed in HEK293 cells in presence of 20% normal human serum; type: cell-based; in short: as §1
[4] = Volume of distribution at steady state in rat; type: ADME, organism-based; settings: in vivo, read-out: Vdss
[5] = Oral bioavailability in rat; type: ADME, organism-based; settings: in vivo
[6] = Antiproliferative activity against irradiated Ptch +/- mouse medulloblastoma cells; type: functional; settings: Medulloblastoma cell, light or radiation study
In short: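 Proliferation of irradiated Ptch +/- mouse medulloblastoma cells, which depend on the Hh pathway; readout reported as CC50.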

CYP2C9 = CYP2C9 (Homo sapiens, UniProt P11712); assay: Inhibition of CYP2C9 at 10 uM; type: ADME
CYP2C9, sequence (P11712 whole entry): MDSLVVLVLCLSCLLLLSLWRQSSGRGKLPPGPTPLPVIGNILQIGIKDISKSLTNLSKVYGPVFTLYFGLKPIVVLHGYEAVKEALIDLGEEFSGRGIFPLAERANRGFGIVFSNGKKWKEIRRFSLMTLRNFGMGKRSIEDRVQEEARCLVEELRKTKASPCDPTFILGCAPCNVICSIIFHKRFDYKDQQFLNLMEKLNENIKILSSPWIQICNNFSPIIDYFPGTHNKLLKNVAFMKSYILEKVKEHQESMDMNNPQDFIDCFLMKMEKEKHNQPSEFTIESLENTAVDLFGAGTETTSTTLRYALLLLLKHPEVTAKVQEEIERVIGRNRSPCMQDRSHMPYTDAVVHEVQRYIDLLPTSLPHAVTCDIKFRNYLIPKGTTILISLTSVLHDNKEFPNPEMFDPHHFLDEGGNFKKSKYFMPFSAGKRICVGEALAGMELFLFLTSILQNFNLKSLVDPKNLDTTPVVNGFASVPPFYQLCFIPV

CYP3A4 = CYP3A4 (Homo sapiens, UniProt P08684); assay: Inhibition of CYP3A4 at 10 uM; type: ADME
CYP3A4, sequence (P08684 whole entry): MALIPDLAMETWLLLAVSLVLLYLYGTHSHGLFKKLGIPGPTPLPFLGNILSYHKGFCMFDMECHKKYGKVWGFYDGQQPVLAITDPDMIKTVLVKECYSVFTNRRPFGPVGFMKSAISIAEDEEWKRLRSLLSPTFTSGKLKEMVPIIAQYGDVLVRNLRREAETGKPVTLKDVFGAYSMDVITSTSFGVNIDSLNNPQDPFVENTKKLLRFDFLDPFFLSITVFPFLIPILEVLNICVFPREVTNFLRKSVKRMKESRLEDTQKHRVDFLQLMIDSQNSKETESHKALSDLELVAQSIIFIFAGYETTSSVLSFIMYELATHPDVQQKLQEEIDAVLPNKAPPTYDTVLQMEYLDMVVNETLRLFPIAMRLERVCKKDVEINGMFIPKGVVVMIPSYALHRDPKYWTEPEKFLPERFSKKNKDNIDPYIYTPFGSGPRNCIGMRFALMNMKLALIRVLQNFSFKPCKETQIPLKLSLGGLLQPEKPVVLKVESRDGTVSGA

[7] = Plasma protein binding in human assessed as unbound fraction; type: ADME, cell-free
Canis familiaris = organism: Canis familiaris; assay: Clearance in dog; type: ADME, organism-based, Canis lupus familiaris; settings: in vivo
[8] = Half life in dog; type: ADME, organism-based, Canis lupus familiaris; settings: in vivo
[9] = Volume of distribution at steady state in dog; type: ADME, organism-based, Canis lupus familiaris; settings: in vivo, read-out: Vdss
[10] = Oral bioavailability in dog; type: ADME, organism-based, Canis lupus familiaris; settings: in vivo
Mus musculus [11] = assay: Toxicity in mouse medulloblastoma allograft model assessed as mortality at 120 mg/kg, po bid for 3 weeks; type: organism-based; set-up: dose 120 mg/kg, route oral; settings: in vivo, 504 h
In short: (§2)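 Primary mouse medulloblastoma allografts grown subcutaneously; mice were randomized once tumors averaged 400 mm³. The compound was given orally as a suspension in 0.24% SDS/0.5% Methocel, either bid for 3 weeks or 80 mg/kg qd. Tolerability was monitored by body-weight loss, visible physical signs and mortality.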

Mus musculus [12] = assay: Toxicity in mouse medulloblastoma allograft model assessed as mortality at 40 mg/kg, po bid for 3 weeks; type: organism-based; set-up: dose 40 mg/kg, route oral; settings: in vivo, 504 h; in short: as §2
Medulloblastoma cell [13] = assay: Antitumor activity against primary mouse medulloblastoma allograft model assessed as tumor growth inhibition at 80 mg/kg, po qd for 3 weeks; type: functional, organism-based; set-up: dose 80 mg/kg
In short: (§3)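 Primary mouse medulloblastoma allograft, subcutaneous. Mice randomized when tumors averaged 400 mm³. Oral dosing for 3 weeks, bid at 40, 80, 120 or 160 mg/kg, or 80 mg/kg qd. Compound given as a suspension in 0.24% SDS/0.5% Methocel, with a BID vehicle control. Tumor volume tracked over days; body weight, physical signs and mortality monitored.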

Medulloblastoma cell [14] = assay: Antitumor activity against primary mouse medulloblastoma allograft model assessed as tumor growth inhibition at 40 mg/kg, po bid for 3 weeks; type: functional, organism-based; set-up: dose 40 mg/kg; in short: as §3
Medulloblastoma cell [15] = assay: Antitumor activity against primary mouse medulloblastoma allograft model assessed as tumor growth inhibition at 160 mg/kg, po bid for 3 weeks; type: functional, organism-based; set-up: dose 160 mg/kg; in short: as §3
Medulloblastoma cell [16] = assay: Antitumor activity against primary mouse medulloblastoma allograft model assessed as tumor growth inhibition at 80 mg/kg, po bid for 3 weeks; type: functional, organism-based; set-up: dose 80 mg/kg; in short: as §3
[17] = AUC in mouse at 80 mg/kg, po; type: ADME, organism-based; set-up: dose 80 mg/kg, route oral; settings: plasma
Mus musculus [18] = assay: Toxicity in mouse medulloblastoma allograft model assessed as body weight loss at 80 mg/kg, po qd for 3 weeks; type: organism-based; set-up: dose 80 mg/kg, route oral; settings: in vivo, 504 h; in short: as §3
[19] = AUC in mouse at 160 mg/kg, po; type: ADME, organism-based; set-up: dose 160 mg/kg, route oral; settings: plasma
Mus musculus [20] = assay: Toxicity in mouse medulloblastoma allograft model assessed as visible physical signs at 80 mg/kg, po qd for 3 weeks; type: organism-based; set-up: dose 80 mg/kg, route oral; settings: in vivo, 504 h; in short: as §2
Mus musculus [21] = assay: Toxicity in mouse medulloblastoma allograft model assessed as body weight loss at 160 mg/kg, po bid for 3 weeks; type: organism-based; set-up: dose 160 mg/kg, route oral; settings: in vivo, 504 h; in short: as §3
Mus musculus [22] = assay: Toxicity in mouse medulloblastoma allograft model assessed as visible physical signs at 160 mg/kg, po bid for 3 weeks; type: organism-based; set-up: dose 160 mg/kg, route oral; settings: in vivo, 504 h; in short: as §2
Mus musculus [23] = assay: Toxicity in mouse medulloblastoma allograft model assessed as visible physical signs at 120 mg/kg, po bid for 3 weeks; type: organism-based; set-up: dose 120 mg/kg, route oral; settings: in vivo, 504 h; in short: as §2
Mus musculus [24] = assay: Inhibition of Shh pathway in mouse medulloblastoma allograft model assessed as reduction in tumor Gli-1 mRNA expression at 80 mg/kg, po administered as single dose measured after 4 to 12 hrs; type: functional
In short: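 Tumor-bearing medulloblastoma mice given a single oral 80 mg/kg dose. Tumor biopsies taken at timepoints up to 24 h; Hh-pathway inhibition measured as reduction of Gli-1 mRNA.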

Medulloblastoma cell [25] = assay: Antitumor activity against primary mouse medulloblastoma allograft model assessed as tumor growth inhibition at 120 mg/kg, po bid for 3 weeks; type: functional, organism-based; set-up: dose 120 mg/kg; in short: as §3
Mus musculus [26] = assay: Toxicity in mouse medulloblastoma allograft model assessed as mortality at 80 mg/kg, po bid for 3 weeks; type: organism-based; set-up: dose 80 mg/kg, route oral; settings: in vivo, 504 h; in short: as §2
Mus musculus [27] = assay: Toxicity in mouse medulloblastoma allograft model assessed as mortality at 80 mg/kg, po qd for 3 weeks; type: organism-based; set-up: dose 80 mg/kg, route oral; settings: in vivo, 504 h; in short: as §2
Mus musculus [28] = assay: Toxicity in mouse medulloblastoma allograft model assessed as visible physical signs at 80 mg/kg, po bid for 3 weeks; type: organism-based; set-up: dose 80 mg/kg, route oral; settings: in vivo, 504 h; in short: as §2
Mus musculus [29] = assay: Toxicity in mouse medulloblastoma allograft model assessed as body weight loss at 80 mg/kg, po bid for 3 weeks; type: organism-based; set-up: dose 80 mg/kg, route oral; settings: in vivo, 504 h; in short: as §3
Mus musculus [30] = assay: Toxicity in mouse medulloblastoma allograft model assessed as mortality at 160 mg/kg, po bid for 3 weeks; type: organism-based; set-up: dose 160 mg/kg, route oral; settings: in vivo, 504 h; in short: as §2
[31] = AUC in mouse at 40 mg/kg, po; type: ADME, organism-based; set-up: dose 40 mg/kg, route oral; settings: plasma
Mus musculus [32] = assay: Toxicity in mouse medulloblastoma allograft model assessed as body weight loss at 120 mg/kg, po bid for 3 weeks; type: organism-based; set-up: dose 120 mg/kg, route oral; settings: in vivo, 504 h; in short: as §3
Mus musculus [33] = assay: Toxicity in mouse medulloblastoma allograft model assessed as visible physical signs at 40 mg/kg, po bid for 3 weeks; type: organism-based; set-up: dose 40 mg/kg, route oral; settings: in vivo, 504 h; in short: as §2
Mus musculus [34] = assay: Toxicity in mouse medulloblastoma allograft model assessed as body weight loss at 40 mg/kg, po bid for 3 weeks; type: organism-based; set-up: dose 40 mg/kg, route oral; settings: in vivo, 504 h; in short: as §3

T1 sequence (Q99835 whole entry): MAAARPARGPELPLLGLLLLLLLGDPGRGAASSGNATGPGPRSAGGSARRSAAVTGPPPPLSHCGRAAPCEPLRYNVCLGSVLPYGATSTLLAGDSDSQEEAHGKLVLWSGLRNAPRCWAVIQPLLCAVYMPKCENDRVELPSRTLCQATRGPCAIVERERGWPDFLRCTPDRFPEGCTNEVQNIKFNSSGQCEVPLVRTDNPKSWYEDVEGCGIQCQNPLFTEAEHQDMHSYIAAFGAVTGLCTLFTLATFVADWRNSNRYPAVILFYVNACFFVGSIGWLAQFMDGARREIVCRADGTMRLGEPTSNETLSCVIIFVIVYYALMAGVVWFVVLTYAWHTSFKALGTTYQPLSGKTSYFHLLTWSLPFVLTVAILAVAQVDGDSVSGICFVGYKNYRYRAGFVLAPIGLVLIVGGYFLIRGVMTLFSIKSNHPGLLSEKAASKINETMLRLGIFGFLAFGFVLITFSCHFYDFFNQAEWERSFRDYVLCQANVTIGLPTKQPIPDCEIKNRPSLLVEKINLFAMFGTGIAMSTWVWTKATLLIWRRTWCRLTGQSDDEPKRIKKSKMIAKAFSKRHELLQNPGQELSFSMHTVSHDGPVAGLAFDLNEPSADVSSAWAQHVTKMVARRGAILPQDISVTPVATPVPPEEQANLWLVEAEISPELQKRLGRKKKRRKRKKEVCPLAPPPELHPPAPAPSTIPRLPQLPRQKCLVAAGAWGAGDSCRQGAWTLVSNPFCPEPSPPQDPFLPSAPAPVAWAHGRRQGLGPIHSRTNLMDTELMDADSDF

## O=C(Nc1ccccc1-c1ccccc1)N1CCN2C(=O)N(C3CC3c3ccccc3)C(=O)C2C1 (stereo in doubt; 5)
Protein smoothened [1]
  IC50: 0.095 µM

## N#Cc1cc(Cl)c(NC(=O)N2CCN3C(=O)N([C@H]4C[C@@H]4c4ccccc4)C(=O)[C@@H]3C2)c(Cl)c1
Rattus norvegicus
  clearance: 2 mL/min/kg
[2]
  half-life: 5.4 h
Protein smoothened [3]
  IC50: 0.45 µM
[4]
  Vd: 0.5 L/kg
Protein smoothened [1]
  IC50: 0.1 µM
[5]
  bioavailability: 56%

## O=C(Nc1ccnn1-c1cccc(F)c1)N1CCN2C(=O)N([C@H]3C[C@@H]3c3ccccc3)C(=O)[C@@H]2C1
Protein smoothened [3]
  IC50: 0.009 µM
Protein smoothened [1]
  IC50: 0.007 µM

## O=C(Nc1ccccc1-c1ccccc1)N1CCN2C(=O)N([C@H]3C[C@@H]3c3ccccc3)C(=O)[C@@H]2C1
[6]
  CC50: 0.002 µM
Rattus norvegicus
  clearance: 56 mL/min/kg
[2]
  half-life: 2.7 h
Protein smoothened [3]
  IC50: 0.07 µM
[4]
  Vd: 8 L/kg
CYP2C9
  inhibition at 10 µM: 50%
Protein smoothened [1]
  IC50: 0.021 µM
CYP3A4
  inhibition at 10 µM: 50%
[7]
  fraction unbound: 0.044

## O=C(Nc1cccnc1-c1ccccc1)N1CCN2C(=O)N([C@H]3C[C@@H]3c3ccccc3)C(=O)[C@@H]2C1
Rattus norvegicus
  clearance: 54 mL/min/kg
[2]
  half-life: 4.9 h
Protein smoothened [3]
  IC50: 0.012 µM
[4]
  Vd: 6.7 L/kg
Protein smoothened [1]
  IC50: 0.012 µM
[5]
  bioavailability: 31%

## CN(C)C(=O)c1cc(Cl)c(NC(=O)N2CCN3C(=O)N([C@H]4C[C@@H]4c4ccccc4)C(=O)[C@@H]3C2)c(Cl)c1
Rattus norvegicus
  clearance: 41 mL/min/kg
[2]
  half-life: 0.6 h
Protein smoothened [3]
  IC50: 0.12 µM
[4]
  Vd: 2.1 L/kg
Protein smoothened [1]
  IC50: 0.077 µM

## O=C(Nc1cccc(Cl)c1Cl)N1CCN2C(=O)N([C@H]3C[C@@H]3c3ccccc3)C(=O)[C@@H]2C1
[6]
  CC50: 0.012 µM
Rattus norvegicus
  clearance: 46 mL/min/kg
[2]
  half-life: 2.2 h
Protein smoothened [3]
  IC50: 0.69 µM
[4]
  Vd: 8 L/kg
Canis familiaris
  clearance: 4 mL/min/kg
[8]
  half-life: 10 h
Protein smoothened [1]
  IC50: 0.23 µM
[9]
  Vd: 2.5 L/kg
[10]
  bioavailability: 97%
[5]
  bioavailability: 30%

## O=C(Nc1cccc(Cl)c1Cl)N1CCN2C(=O)N([C@@H]3C[C@H]3c3ccccc3)C(=O)[C@H]2C1
Protein smoothened [1]
  IC50: 1.7 µM

## O=C(Nc1cccc(Cl)c1Cl)N1CCN2C(=O)N([C@H]3C[C@@H]3c3ccccc3)C(=O)[C@H]2C1
Protein smoothened [1]
  IC50: 0.65 µM

## O=C(Nc1ccnn1-c1ccccc1)N1CCN2C(=O)N([C@H]3C[C@@H]3c3ccccc3)C(=O)[C@@H]2C1
Mus musculus [11]
  Activity: Non-toxic
Mus musculus [12]
  Activity: Non-toxic
Medulloblastoma cell [13]
  growth inhibition (GI): Active
Medulloblastoma cell [14]
  growth inhibition (GI): Active
Medulloblastoma cell [15]
  growth inhibition (GI): Active
Medulloblastoma cell [16]
  growth inhibition (GI): Active
[17]
  AUC: 15 µM·h
Mus musculus [18]
  Activity: < 10%
[19]
  AUC: 24 µM·h
Rattus norvegicus
  clearance: 43 mL/min/kg
[2]
  half-life: 1.3 h
Protein smoothened [3]
  IC50: 0.018 µM
Mus musculus [20]
  Activity: Non-toxic
Mus musculus [21]
  Activity: < 10%
Mus musculus [22]
  Activity: Non-toxic
[4]
  Vd: 2.9 L/kg
Mus musculus [23]
  Activity: Non-toxic
Mus musculus [24]
  inhibition in vivo at 80 mg/kg: > 80%
Medulloblastoma cell [25]
  growth inhibition (GI): Active
Canis familiaris
  clearance: 5.5 mL/min/kg
Mus musculus [26]
  Activity: Non-toxic
Mus musculus [27]
  Activity: Non-toxic
Mus musculus [28]
  Activity: Non-toxic
Mus musculus [29]
  Activity: < 10%
[8]
  half-life: 2.5 h
Protein smoothened [1]
  IC50: 0.015 µM
[9]
  Vd: 1 L/kg
Mus musculus [30]
  Activity: Non-toxic
[31]
  AUC: 6.4 µM·h
Mus musculus [32]
  Activity: < 10%
Mus musculus [33]
  Activity: Non-toxic
[10]
  bioavailability: 82%
[5]
  bioavailability: 88%
Mus musculus [34]
  Activity: < 10%
[7]
  fraction unbound: 0.17

Source: ChEMBL document CHEMBL1811786, “Identification of MK-5710 ((8aS)-8a-methyl-1,3-dioxo-2-[(1S,2R)-2-phenylcyclo- propyl]-N-(1-phenyl-1H-pyrazol-5-yl)hexahydro-imidazo[1,5-a]pyrazine-7(1H)-carboxamide), a potent smoothened antagonist for use in Hedgehog pathway dependent malignancies, part 2” (Bioorg Med Chem Lett, 2011)
